Here are results for 30 compounds from ChEMBL document CHEMBL2331124, “Efficient synthesis of anacardic acid analogues and their antibacterial activities” (Bioorg Med Chem Lett, 2013).

In brackets after ≈: the same amount, converted by molar mass.

Data set [1] is described as follows: Cytotoxicity against human HepG2 cells after 24 hrs by resazurin assay. The format is cell-based. (In general: Resazurin is reduced to fluorescent resorufin, in cell work by metabolically active cells.)
Data set [2] can be described thus: Cytotoxicity against HEK293 cells after 24 hrs by resazurin assay. The class given is cell-based. To be noted: human.
In data set [3] the test system is Staphylococcus aureus. Kind of data set: Antibacterial activity against Staphylococcus aureus ATCC 25923 assessed as growth inhibition after 24 hrs by CLSI twofold serial broth microdilution method. The class given is functional. The settings on record: ATCC 25923, 24 h. The gist of the method:
(§1)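 CLSI-standard twofold serial broth microdilution; MIC read-out in μg/mL, with vancomycin tested alongside as reference antibiotic.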
(In general: In broth dilution the organism is exposed to a series of concentrations in liquid medium.)

The subject of data set [4] is Staphylococcus aureus. Kind of data set: Antibacterial activity against glycopeptide-intermediate Staphylococcus aureus NRS 19 assessed as growth inhibition after 24 hrs by CLSI twofold serial broth microdilution method. The class given is functional. The settings on record: NRS 19, 24 h. In outline:
as §1

Data set [5] deals with Staphylococcus aureus. Kind of data set: Antibacterial activity against methicillin-resistant Staphylococcus aureus ATCC 43300 assessed as growth inhibition after 24 hrs by CLSI twofold serial broth microdilution method. The settings on record: ATCC 43300, 24 h. The format is functional. In outline: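 Read-out was the MIC in μg/mL, determined by twofold serial broth microdilution to CLSI standards.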

One may read the CC50 as the concentration giving 50% cytotoxicity. What is called MIC is the least concentration at which growth counts as inhibited.

Take `Oc1cc(CCc2ccc3ccccc3c2)cc(O)c1O`: the 50% cytotoxic concentration (CC50) at 24 h in data set [1] and in data set [2] was over 100 µM each time.

As to `Oc1cc(CCc2ccccc2)cc(O)c1O`, the CC50 at 24 h came out at 102 µM in data set [1] and 106 µM in data set [2].

As to `O=C(O)c1c(O)cccc1/C=C/c1ccccc1`, the cytotoxic concentration (CC50) at 24 h in data set [1] and in data set [2] was over 100 µM throughout.

For `COc1cc(C=Cc2ccc3ccccc3c2)c(C(=O)O)c(OC)c1`, the MIC in data set [3], in data set [4] and in data set [5] was over 128 µg/mL throughout. Moreover, the CC50 at 24 h in data set [1] and in data set [2] was over 100 µM in each case.

In the case of `COc1cc(Cl)cc(C=Cc2ccc3ccccc3c2)c1C(=O)O`, the figures for the MIC in data set [3], in data set [4] and in data set [5] were over 128 µg/mL, 128 µg/mL (≈ 378 µM) and 64 µg/mL (≈ 189 µM), respectively. In addition, the results for the CC50 at 24 h in data set [1] and in data set [2] were 104 µM and 93 µM, respectively.

In the case of `O=C(O)c1c(O)cccc1CCc1ccc2ccccc2c1`, the minimal inhibitory concentration (MIC) in data set [3], in data set [4] and in data set [5] was over 128 µg/mL in each case. Moreover, the CC50 at 24 h in data set [1] and in data set [2] was over 100 µM throughout.

As for `COc1cc(O)c(C(=O)O)c(CCc2ccc3ccccc3c2)c1`, the figures for the MIC in data set [3], in data set [4] and in data set [5] were 64 µg/mL (≈ 199 µM), 128 µg/mL (≈ 397 µM) and 64 µg/mL (≈ 199 µM), respectively. The half-maximal cytotoxic concentration (CC50) at 24 h in data set [1] was determined as 71 µM; in data set [2], 65 µM.

Turning to `O=C(O)c1c(O)cc(Cl)cc1CCc1ccc2ccccc2c1`, the figures for the MIC in data set [3], in data set [4] and in data set [5] were 16 µg/mL (≈ 49 µM), 128 µg/mL (≈ 392 µM) and 16 µg/mL (≈ 49 µM), respectively. Also, the CC50 at 24 h in data set [1] and in data set [2] was 35 µM throughout.

Consider `Cc1cc(O)c(C(=O)O)c(CCc2ccc3ccccc3c2)c1`, for which the values for the minimal inhibitory concentration (MIC) in data set [3], in data set [4] and in data set [5] were 32 µg/mL (≈ 104 µM), 128 µg/mL (≈ 418 µM) and 64 µg/mL (≈ 209 µM), respectively. For the same compound, the CC50 at 24 h in data set [1] was determined as 38 µM; in data set [2] it was 40 µM.

In the case of `CCN(CC)C(=O)c1c(/C=C/c2ccc3ccccc3c2)cccc1OC`, in data set [2], the midpoint of cytotoxicity, the CC50 at 24 h, lay at 116 µM.

Consider `CCN(CC)C(=O)c1c(/C=C\c2ccc3ccccc3c2)cccc1OC`, for which the CC50 at 24 h in data set [1] came out at 28 µM; in data set [2], 38.7 µM.

`CCN(CC)C(=O)c1c(CCc2ccc3ccccc3c2)cccc1OC`: the CC50 at 24 h came out at 35.8 µM in data set [1] and 85.7 µM in data set [2].

For `CCN(CC)C(=O)c1c(O)cccc1CCc1ccc2ccccc2c1`, the CC50 at 24 h in data set [1] and in data set [2] was over 100 µM each time.

For the compound `CCN(CC)C(=O)c1c(/C=C/c2ccc3ccccc3c2)cc(OC)cc1OC`, the CC50 at 24 h in data set [1] and in data set [2] was over 100 µM throughout.

Regarding `CCN(CC)C(=O)c1c(/C=C\c2ccc3ccccc3c2)cc(OC)cc1OC`, the CC50 at 24 h in data set [1] and in data set [2] was over 100 µM each time.

For the compound `CCN(CC)C(=O)c1c(CCc2ccc3ccccc3c2)cc(OC)cc1OC`, the CC50 at 24 h in data set [1] is 59 µM; in data set [2], over 100 µM.

Take `CCN(CC)C(=O)c1c(O)cc(O)cc1CCc1ccc2ccccc2c1`: the CC50 at 24 h was 36.4 µM in data set [1] and 30.6 µM in data set [2].

With `O=C(O)c1c(O)cccc1CCc1ccccc1`, the CC50 at 24 h in data set [1] and in data set [2] was over 100 µM throughout.

Consider `COc1cc(/C=C/c2ccccc2)cc(OC)c1OC`, for which the CC50 at 24 h in data set [1] turned out to be 38.4 µM; in data set [2] it was 62.6 µM.

Turning to `COc1cc(CCc2ccc3ccccc3c2)cc(OC)c1OC`, the cytotoxic concentration (CC50) at 24 h in data set [1] and in data set [2] was over 100 µM in each case.

Take `COc1cc(/C=C/c2ccc3ccccc3c2)cc(OC)c1OC`: the 50% cytotoxic concentration (CC50) at 24 h turned out to be 16.8 µM in data set [1] and 23.4 µM in data set [2].

With `COc1cc(CCc2ccccc2)cc(OC)c1OC`, the CC50 at 24 h in data set [1] and in data set [2] was over 100 µM each time.

For `COc1cc(/C=C\c2ccccc2)cc(OC)c1OC`, the CC50 at 24 h in data set [1] was found to be 20.2 µM; in data set [2], 36 µM.

Consider `COc1cccc(C=Cc2ccc3ccccc3c2)c1C(=O)O` (mixture of isomers), for which the minimum inhibitory concentration (MIC) in data set [3], in data set [4] and in data set [5] was over 128 µg/mL in each case. The CC50 at 24 h in data set [1] and in data set [2] was over 100 µM each time.

Regarding `COc1cc(C)cc(C=Cc2ccc3ccccc3c2)c1C(=O)O` (mixture of isomers), the minimal inhibitory concentration (MIC) in data set [3], in data set [4] and in data set [5] was over 128 µg/mL throughout. In addition, the cytotoxic concentration (CC50) at 24 h is 117 µM in data set [1] and 119 µM in data set [2].

As for `O=C(O)c1c(O)cccc1C=Cc1ccc2ccccc2c1` (mixture of isomers), the minimum inhibitory concentration (MIC) in data set [3], in data set [4] and in data set [5] was 64 µg/mL each time. Also, the 50% cytotoxic concentration (CC50) at 24 h in data set [1] was 71 µM; in data set [2] it was 97 µM.

On to `COc1cc(O)c(C(=O)O)c(C=Cc2ccc3ccccc3c2)c1` (mixture of isomers), for which the MIC in data set [3] was over 128 µg/mL; in data set [4], 128 µg/mL; in data set [5] it was 128 µg/mL. The cytotoxic concentration (CC50) at 24 h amounted to 79 µM in data set [1] and 65 µM in data set [2].

As for `O=C(O)c1c(O)cc(Cl)cc1C=Cc1ccc2ccccc2c1` (mixture of isomers), the MIC in data set [3], in data set [4] and in data set [5] was 16 µg/mL throughout. The results for the CC50 at 24 h in data set [1] and in data set [2] were 25 µM and 38 µM, respectively.

`Cc1cc(O)c(C(=O)O)c(C=Cc2ccc3ccccc3c2)c1` (mixture of isomers): the results for the MIC in data set [3], in data set [4] and in data set [5] were 16 µg/mL, 32 µg/mL and 16 µg/mL, respectively. Further, the CC50 at 24 h in data set [1] was 30 µM; in data set [2], 52 µM.

For the compound `COc1cc(/C=C\c2ccc3ccccc3c2)cc(OC)c1OC` [NAPHTHYLCOMBRETASTATIN], the half-maximal cytotoxic concentration (CC50) at 24 h in data set [1] and in data set [2] was over 100 µM each time.
